In ChEMBL document CHEMBL1799951, “FimH antagonists for the oral treatment of urinary tract infections: from design and synthesis to in vitro and in vivo evaluation” (J Med Chem, 2010):
≈ marks a conversion by molar mass, not a printed value. Calls of active or inactive are those of the source. No cut-off for these calls is given here.

Experiments:
[1] = target: Type 1 fimbrin D-mannose specific adhesin (Escherichia coli K-12) (UniProt P08191); test: Ratio IC50 for compound to IC50 for n-heptyl R-D-mannopyranoside for His-tagged FimH expressed in Escherichia coli HM125
In short: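 FimH-CRD-Th-6His (10 μg/mL) coated overnight at 4 °C in 20 mM HEPES, 150 mM NaCl, 1 mM CaCl2, pH 7.4, then blocked with 3% BSA. 4-fold compound dilutions in 5% DMSO competed with streptavidin-peroxidase TM-PAA polymer for 3 h at 25 °C. ABTS read at 415 nm, duplicates. IC50 divided by the IC50 of the heptyl mannoside reference run on the same plate.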

[2] = target: Mannose-binding protein C (Homo sapiens) (UniProt P11226); test: Binding affinity to MBP at 1 mM
In short: (§1)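 FimH-CRD (10 μg/mL), DC-SIGN-CRD-Fc (2.5 μg/mL) or MBP (10 μg/mL) coated overnight at 4 °C in 20 mM HEPES pH 7.4, 150 mM NaCl, 10 mM CaCl2. Competition against streptavidin-peroxidase TM-PAA polymer as in the FimH ELISA, test compounds at 1 mM. D-mannose at 50 mM as positive control.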

[3] = target: T1, CD209 antigen (Homo sapiens) (UniProt Q9NNX6); test: Binding affinity to Fc-IgG-tagged DC-SIGN carbohydrate recognizing domain at 1 mM; in short: as §1
T1 sequence (whole entry): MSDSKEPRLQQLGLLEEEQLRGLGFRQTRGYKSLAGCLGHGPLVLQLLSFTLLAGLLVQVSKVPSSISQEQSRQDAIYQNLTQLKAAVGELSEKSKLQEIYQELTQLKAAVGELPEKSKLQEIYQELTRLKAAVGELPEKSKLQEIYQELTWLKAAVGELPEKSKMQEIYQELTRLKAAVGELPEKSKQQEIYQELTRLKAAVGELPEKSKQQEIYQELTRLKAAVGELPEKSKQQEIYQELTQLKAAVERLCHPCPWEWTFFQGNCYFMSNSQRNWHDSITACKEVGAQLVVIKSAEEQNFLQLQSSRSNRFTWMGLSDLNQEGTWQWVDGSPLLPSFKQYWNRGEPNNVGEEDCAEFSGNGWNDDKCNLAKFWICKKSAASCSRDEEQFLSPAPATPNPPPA

[4] = Lipophilicity, log D at pH 7.4 by miniatured shake flask method; assay type: physicochemical; details: buffer
In short: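 Octanol-saturated 0.1 M phosphate pH 7.4 containing analyte at 1 μM, overlaid with octanol at two volume ratios, three wells each. Shaken 2 h at 25 °C, then centrifuged; aqueous phase measured by LC-MS. log D computed from depletion. Accepted when the ratio means agree within 0.1.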

[5] = Permeability of the compound assessed as membrane retention by PAMPA method; assay type: ADME
In short: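 PAMPA with GIT-0 lipid, donor analyte 50 μM at pH 5.0, 6.2 and 7.4 in quadruplicate, 16 h undisturbed incubation. Donor and acceptor quantified by UV and LC-MS.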

[6] = Thermodynamic solubility of the compound at pH 6.5 after 24 hrs by LC-MS analysis; assay type: physicochemical; details: buffer, read-out: Therm_solubility
In short: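 1 mg solid in 250 μL 50 mM phosphate pH 6.5, sonicated 15 min, shaken 2 h at 25 °C, left 24 h. pH measured, then filtered and diluted; concentration determined by LC-MS.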

[7] = Stability of the compound in simulated gastrointestinal fluid assessed as compound remaining after 2 hrs by LC-MS analysis; assay type: physicochemical; details: read-out: Stability
[8] = Stability of the compound in simulated intestinal fluid assessed as compound remaining after 2 hrs by LC-MS analysis; assay type: physicochemical; details: read-out: Stability
In short: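 Simulated intestinal fluid (phosphate, NaOH, pancreatin, pH 6) at 37 °C, compound at 10 μM, 500 rpm. Samples at 0-120 min MeCN-quenched; LC-MS as % remaining versus initial.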

[9] = Plasma protein binding in human by miniatured equilibrium dialysis method; assay type: ADME, cell-free; details: read-out: PPB (converted)
In short: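 Human plasma adjusted to pH 7.5 with analyte at 10 μM, dialysed against 0.1 M phosphate pH 7.5 (MWCO 12-14 K) for 5 h at 37 °C in triplicate. Compartments MeCN-precipitated and measured by LC-MS; fb = 1 − cbuffer/cplasma.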

[10] = Cmax in plasma of urinary tract infection C3H/HeN mouse model at 50 mg/kg, iv administered as single dose measured after 6 hrs by LC-MS analysis; assay type: ADME, organism-based; set-up: dose 50 mg/kg, route intravenous
In short: (§2)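 Female C3H/HeN mice (19-25 g) dosed once iv at 50 mg/kg in 100 μL PBS via tail vein. Blood and urine (10 μL) sampled at 6 min, 30 min, 1, 2, 4, 6, 8 and 24 h. Proteins precipitated with methanol, centrifuged, and supernatant quantified by LC-MS.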

[11] = Cmax in urine of urinary tract infection C3H/HeN mouse model at 50 mg/kg, iv administered as single dose measured after 6 hrs by LC-MS analysis; assay type: ADME, organism-based; set-up: dose 50 mg/kg, route intravenous; in short: as §2
[12] = AUC (0 to 24 hrs) in plasma of urinary tract infection C3H/HeN mouse model at 50 mg/kg, iv administered as single dose measured after 6 hrs by LC-MS analysis; assay type: ADME, organism-based; set-up: time < 24 hr, dose 50 mg/kg, route intravenous; in short: as §2
[13] = AUC (0 to 24 hrs) in urine of urinary tract infection C3H/HeN mouse model at 50 mg/kg, iv administered as single dose measured after 6 hrs by LC-MS analysis; assay type: ADME, organism-based; set-up: time < 24 hr, dose 50 mg/kg, route intravenous; in short: as §2
[14] = Plasma protein binding […] by LC-MS analysis; assay type: ADME, cell-free; details: read-out: PPB (converted)
Escherichia coli [15] = test: Antibacterial activity against Escherichia coli […] infected in urinary tract infection C3H/HeN mouse model assessed as log reduction in bacterial CFU in urine of mouse at 50 mg/kg, po administered as single dose 1 hr before infection and measured after 3 hrs post infection; assay type: functional; details: route intravenous, in the assay text read “iv administered” for “po administered”
Escherichia coli [16] = test: Antibacterial activity against Escherichia coli […] infected in urinary tract infection C3H/HeN mouse model assessed as log reduction in bacterial count in kidney of mouse at 50 mg/kg, iv administered as single dose 1 hr before infection and measured after 3 hrs post infection; assay type: functional, organism-based; set-up: dose 50 mg/kg
In short: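 Female C3H/HeN mice given antagonist iv (100 μL PBS, tail vein) or po as suspension, then infected. Infection: isoflurane anaesthesia, bladder emptied, 50 μL UTI89 at about 10^9-10^10 CFU/mL via transurethral catheter. Six mice per group, killed 3 h post-inoculation. Kidneys plated on EMB agar. Reduction taken against the 3 h untreated control mean; Mann-Whitney test.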

Escherichia coli [17] = test: Antibacterial activity against Escherichia coli […] infected in urinary tract infection C3H/HeN mouse model assessed as reduction in bacterial count in kidney of mouse at 50 mg/kg, iv administered as single dose 1 hr before infection and measured after 3 hrs post infection
Plasma = test: AUC (0 to 24 hrs) in plasma of urinary tract infection C3H/HeN mouse model assessed as Sodium3'-Chloro-4'-(alpha-D-mannopyranosyloxy)-biphenyl-4-carboxylate level at 50 mg/kg, po administered as single dose measured after 6 hrs by LC-MS analysis; assay type: ADME, organism-based; set-up: time < 24 hr, dose 50 mg/kg, route oral; details: in vivo
In short: (§3)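 Female C3H/HeN mice (19-25 g) given a single 50 mg/kg oral dose by gavage. Compound dissolved in DMSO, then diluted in 1% Tween-80/PBS to a suspension. Blood and urine (10 μL) sampled at 6 min, 30 min, 1, 2, 4, 6, 8 and 24 h. Proteins precipitated with methanol, then LC-MS; for the prodrug, both ester and carboxylate metabolite measured; n=6.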

[18] = target: Type 1 fimbrin D-mannose specific adhesin (Escherichia coli K-12, UniProt P08191); test: Competitive inhibition of His-tagged FimH carbohydrate recognizing domain expressed in Escherichia coli HM125 using ABTS-substrate after 3 hrs by […] assay
In short: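 FimH-CRD-Th-6His from E. coli HM125 coated at 10 μg/mL overnight at 4 °C and blocked with 3% BSA. 4-fold compound dilutions in HEPES buffer pH 7.4 (5% DMSO) plus streptavidin-peroxidase TM-PAA polymer, 3 h at 25 °C. ABTS developed 4 min and read at 415 nm. Duplicates; heptyl mannoside reference on each plate.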

[19] = Apparent permeability across human Caco2 cells after 120 mins by HPLC analysis; assay type: ADME, cell-based; details: Caco-2
In short: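 Caco-2 cells at passage 60-65 seeded on Transwells and used on days 19-21 in DMEM without pyruvate/phenol red. Only monolayers with TEER >300 Ωcm2 before and after were kept. Apical dosing from 10 mM stock, shaken at 250 rpm. Basolateral samples at 5-120 min by HPLC; Papp = (dQ/dt)/(A·c0). Triplicates.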

Liver [20] = test: Metabolic stability of the compound in mouse liver microsomes assessed as degradation by carboxylesterase at 2 uM by LC-MS analysis; assay type: ADME, Microsome
In short: (§4)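 Pooled male mouse liver microsomes (0.25 mg/mL) with 2 μM compound in 0.1 M TRIS pH 7.4 and 2 mM MgCl2 at 37 °C. Samples at 0, 1, 3, 6 and 15 min quenched in cold MeCN; LC-MS as % remaining. The inhibitor arm used microsomes pre-incubated 5 min with 1 mM BNPP.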

Liver [21] = test: Metabolic stability of the compound in mouse liver microsomes assessed as degradation by carboxylesterase at 2 uM by LC-MS analysis in presence of CES inhibitor BNPP; assay type: ADME, Microsome; in short: as §4
[22] = AUC (0 to 24 hrs) in plasma of urinary tract infection C3H/HeN mouse model at 50 mg/kg, po administered as single dose measured after 6 hrs by LC-MS analysis; assay type: ADME, organism-based; set-up: time < 24 hr, dose 50 mg/kg, route oral; in short: as §3
[23] = AUC (0 to 24 hrs) in urine of urinary tract infection C3H/HeN mouse model at 50 mg/kg, po administered as single dose measured after 6 hrs by LC-MS analysis; assay type: ADME, organism-based; set-up: time < 24 hr, dose 50 mg/kg, route oral
In short: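 Female C3H/HeN mice (19-25 g) gavaged once at 50 mg/kg. Compound dissolved in DMSO and diluted in 1% Tween-80/PBS as a suspension, or given in 200 μL PBS. Blood and urine sampled at 6 min to 24 h, methanol-precipitated, and analysed by LC-MS. For the prodrug, both parent and carboxylate metabolite were measured.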

[24] = AUC (0 to 24 hrs) in urine of urinary tract infection C3H/HeN mouse model assessed as Sodium3'-Chloro-4'-(alpha-D-mannopyranosyloxy)-biphenyl-4-carboxylate level at 50 mg/kg, po administered as single dose measured after 6 hrs by LC-MS analysis; assay type: ADME, organism-based; set-up: time < 24 hr, dose 50 mg/kg, route oral; details: in vivo; in short: as §3

Chain of Type 1 fimbrin D-mannose specific adhesin (Escherichia coli K-12) (P08191 whole entry): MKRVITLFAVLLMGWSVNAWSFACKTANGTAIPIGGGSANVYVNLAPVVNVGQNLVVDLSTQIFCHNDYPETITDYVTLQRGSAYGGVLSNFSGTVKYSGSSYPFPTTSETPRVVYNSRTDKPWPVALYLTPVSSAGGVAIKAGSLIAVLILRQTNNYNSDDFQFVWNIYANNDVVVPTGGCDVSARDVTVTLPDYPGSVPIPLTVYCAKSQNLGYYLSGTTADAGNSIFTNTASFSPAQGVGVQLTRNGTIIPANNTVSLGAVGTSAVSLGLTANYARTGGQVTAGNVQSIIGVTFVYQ
Chain of Type 1 fimbrin D-mannose specific adhesin (P08191 whole entry, the tested form may be a part): as the sequence (P08191 whole entry) above
Chain of Mannose-binding protein C (Homo sapiens) (P11226 whole entry): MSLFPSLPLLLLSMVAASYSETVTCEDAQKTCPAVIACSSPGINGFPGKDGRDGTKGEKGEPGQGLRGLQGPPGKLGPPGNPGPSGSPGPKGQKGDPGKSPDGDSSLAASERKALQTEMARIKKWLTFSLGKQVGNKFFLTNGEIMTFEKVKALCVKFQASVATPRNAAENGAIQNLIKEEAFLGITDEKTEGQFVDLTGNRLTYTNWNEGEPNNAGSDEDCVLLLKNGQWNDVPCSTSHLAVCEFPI

## CCCCCCCO[C@H]1O[C@H](CO)[C@@H](O)[C@H](O)[C@@H]1O
[1]
  Ratio IC50: 1
[2]
  Activity: inactive
[3]
  Activity: inactive
[4]
  logD: 1.65
[5]
  permeability: 21%
[6]
  solubility thermodynamic at 24 h: > 3000 µg/mL
[7]
  remaining at 2 h: 80%
[8]
  remaining at 2 h: 80%
[9]
  fraction unbound: 0.19
[10]
  Cmax: 35 µg/mL
[11]
  Cmax: 951 µg/mL
[12]
  AUC(0-t) at 24 h: 34.3 µg·h/mL
[13]
  AUC(0-t) at 24 h: 2470 µg·h/mL
[14]
  fraction unbound: 0.19
Escherichia coli [15]
  FC: 1.5
Escherichia coli [16]
  Activity: Active
Escherichia coli [17]
  Activity: Active

## COC(=O)c1ccc(-c2ccc(O[C@H]3O[C@H](CO)[C@@H](O)[C@H](O)[C@@H]3O)c(Cl)c2)cc1
Plasma
  AUC: 2.1 µg·h/mL
[18]
  IC50: 4.8 nM
[1]
  Ratio IC50: 0.06
[4]
  logD: 2.32
[5]
  permeability: 41%
[19]
  Papp at 2 h: 2.05 ×10⁻⁶ cm/s
[6]
  solubility thermodynamic at 24 h: 11.9 µg/mL (≈ 28 µM)
[7]
  remaining at 2 h: 80%
[8]
  remaining at 2 h: 80%
Liver [20]
  Stability: Unstable
Liver [21]
  Stability: Stable
[9]
  fraction unbound: 0.06
[22]
  AUC(0-t) at 24 h: 1.02 µg·h/mL
[23]
  AUC(0-t) at 24 h: 1.89 µg·h/mL
[24]
  AUC: 21.69 µg·h/mL
